RGS4 pot: RGS4 potentiation or activation | HEK293 M3R/inducible RGS4, carbachol calcium flux Fluo4; stronger effect = lower value | B-score at 10 µM | actives 0.92% (n = 310,000);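 active means B-score of the integrated calcium signal more than 4 SD below the library mean, with starting fluorescence not abnormally high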;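 further: negative B-score means reduced calcium response which marks RGS4 activation or potentiation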
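System – HEK293 FlpIn-TREx cells, stable M3R, doxycycline-inducible RGS4 · Reagent – ECmax carbachol challenge · Times – compound preincubation 20 min at room temperature before agonist · Technique – Fluo4 fluorescence kinetic imaging of calcium · Measure – B score of integrated Fluo4 ratio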
MrgX1 PAM: allosterically activates human MrgX1 receptor signaling; Q96LB2; MrgX1-HEK293, Fluo-4 calcium flux, FDSS; stronger effect = higher value; B-score at 10 µM; actives 0.63% (n = 310,000); AID 588675;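 active means plate-corrected calcium response at least 3 library SD above typical, normal starting fluorescence, not activating the receptor alone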;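 further: compound read alongside a low EC10 to EC30 dose of BAM8-22 agonist; peak minus trough fluorescence over baseline measured at the second addition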
Target sequence (Q96LB2 whole entry, looked up): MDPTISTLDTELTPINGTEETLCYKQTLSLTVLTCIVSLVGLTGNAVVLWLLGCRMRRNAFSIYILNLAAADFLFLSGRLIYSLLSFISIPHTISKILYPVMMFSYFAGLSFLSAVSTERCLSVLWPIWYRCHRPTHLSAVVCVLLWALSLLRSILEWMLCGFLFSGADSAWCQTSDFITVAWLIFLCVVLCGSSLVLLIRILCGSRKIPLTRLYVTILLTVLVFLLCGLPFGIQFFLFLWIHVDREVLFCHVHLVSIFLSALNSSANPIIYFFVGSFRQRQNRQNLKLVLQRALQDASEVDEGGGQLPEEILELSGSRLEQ
MrgX1 agonist: human MrgX1 receptor agonism, primary screen; actives 0.44% (n = 310,000); AID 588627; B-score at 10 µM; MrgX1-HEK293 cells, Fluo-4 calcium fluorescence, agonist mode; stronger effect = higher value;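 active means calcium response B-score plate-corrected fluorescence ratio at least 3 library SD, with starting fluorescence B-score inside 5 SD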
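Test system: Stable human MrgX1 HEK293 cell line | Schedule: Overnight plating before 1 h dye loading | Read-out basis: Baseline-normalised fluorescence change ratio, B-scored | Detection: Kinetic calcium dye fluorescence, Fluo-4 NW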
MrgX1 antagonist: antagonists of human MrgX1 receptor | B-score at 10 µM | actives 1.3% (n = 310,000) | MRGX1-HEK293 calcium flux, Fluo-4, BAM8-22 antagonism; stronger effect = lower value | Q96LB2;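 active means calcium-response B-score plate-corrected more than 3 library SD below zero, starting fluorescence within 5 deviations, no agonist response on first addition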;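 further: peak minus trough fluorescence over baseline after final BAM8-22 challenge near maximal dose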
RGS4 block: human RGS4 inhibition; HEK293 M3R/RGS4 inducible, Fluo-4 calcium flux; stronger effect = higher value; triggered by carbachol at its EC20; B-score at 10 µM; actives 0.45% (n = 310,000); P49798;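 active means B-score, a plate-corrected calcium signal, over three deviations above library mean, with baseline fluorescence within five deviations of library mean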;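 further: RGS4 expression induced by doxycycline in cells with stable M3 receptor; B-score is computed from the integrated fluorescence ratio over baseline after carbachol; higher B-score means a larger calcium signal and so more RGS4 inhibition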
Target sequence (P49798 whole entry, looked up): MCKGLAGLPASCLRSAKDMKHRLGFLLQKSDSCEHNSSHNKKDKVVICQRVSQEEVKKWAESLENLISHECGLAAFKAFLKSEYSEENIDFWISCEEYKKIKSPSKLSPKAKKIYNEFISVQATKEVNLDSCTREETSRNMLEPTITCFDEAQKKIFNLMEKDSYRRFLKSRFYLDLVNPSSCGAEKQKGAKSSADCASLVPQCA
MrgX1 allo conf: confirmation of human MrgX1 receptor positive allosteric modulators; AID 602413; MrgX1-HEK293, Fluo-4 calcium fluorescence, FDSS; activation (ratio percentage), % at 10 µM; actives 13% (n = 1,200); shares compounds with MrgX1 PAM;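 active means ratio at least 3 SD above the weak peptide control, stable starting fluorescence, no direct agonism earlier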;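 further: compound followed by low BAM8-22 agonist challenge near EC20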
HEK293 Ca flux: activity in parental HEK293 cells lacking MrgX1. shares compounds with MrgX1 antagonist. Fluo-4 calcium fluorescence, FDSS. fluorescence ratio F(max-min)/F0 at 10 µM. actives 2% (n = 4,000);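 active means duplicate-averaged calcium fluorescence ratio at least three times the standard deviation of buffer wells, a nonspecific response in parental cells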
HEK293 Ca counter: MrgX1 allosteric activator counter-screen hit in parental HEK293 cells; fluorescence ratio F(max-min)/F0 at 10 µM; parental HEK293 calcium flux, Fluo-4 fluorescence ratio; stronger effect = higher value; shares compounds with MrgX1 antagonist; AID 624114; actives 0.4% (n = 4,000);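 active means calcium fluorescence ratio, averaged over duplicates, at least 3 SD of the buffer-well ratio, meaning a nonspecific response in receptor-free cells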;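 further: untransfected parental HEK293 lacking MrgX1 used as counterscreen for MrgX1 allosteric activators; fluorescence change taken during the second addition on a kinetic imager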
HEK293 Ca cntr2: MrgX1 activator counter-screen hit in parental HEK293 cells | shares compounds with MrgX1 antagonist | fluorescence ratio F(max-min)/F0 at 10 µM | actives 8.7% (n = 4,000) | AID 624115 | Fluo-4 calcium fluorescence (FDSS); stronger effect = higher value;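 active means calcium fluorescence ratio at least three times the spread of buffer wells, meaning a non-specific response in parental cells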
Starred values were filed as active, the others as inactive; i = inactive; nt = not tested or not shown. An excerpt weighted towards active compounds, which were near 3.5% of everything screened.

SMILES	RGS4 pot	MrgX1 PAM	MrgX1 agonist	MrgX1 antagonist	RGS4 block	MrgX1 allo conf	HEK293 Ca flux	HEK293 Ca counter	HEK293 Ca cntr2
COc1ccc(CN(C(=O)c2ccccc2Br)C2CCS(=O)(=O)C2)cc1 (stereo not given)	i	i	i	i	i	nt	nt	nt	nt
COc1ccccc1Oc1ncnc2c1oc1ccccc12	i	15.3*	i	i	i	32.8%*	i	i	i
Cc1nc(Oc2ccccc2)c2ccsc2n1	i	9.77*	i	i	i	4.8%*	i	i	i
COc1ccc(Br)c(C(=O)Nc2ccc(F)cc2)c1	i	6.89*	i	i	i	i	i	i	i
CCC(Cc1ccccc1)NC(=O)CCc1ccccc1 (stereo not given)	i	i	i	i	i	nt	nt	nt	nt
CC(NC(N)=O)C(=O)Nc1ccc(Cl)c(S(=O)(=O)Nc2ccc(Br)cc2)c1 (stereo not given)	i	i	i	i	i	nt	nt	nt	nt
C(=C\c1ccc2ccccc2n1)/c1ccccc1	i	i	i	i	i	nt	nt	nt	nt
C=C(C)C1CC=C(C)/C(=N/NC(=O)CCC(=O)Nc2ccccc2Cl)C1 (stereo not given)	i	i	i	i	i	nt	nt	nt	nt
CCCCCCn1c(COc2ccccc2F)nnc1SCC(=O)c1c(N)n(C)c(=O)n(C)c1=O	i	i	i	i	i	nt	nt	nt	nt
Cn1c(=O)c2c(nc(N3CCCCCC3)n2Cc2cccc3ccccc23)n(C)c1=O	i	7.47*	i	i	i	i	i	51.2*	i
COc1ccc(C(CNC(=O)C(C)(C)Oc2ccc(Cl)cc2)N2CCCCC2)cc1 (stereo not given)	i	i	i	i	i	nt	nt	nt	nt
COc1ccc2nc(CCN(C)C(=O)C3CCC(=O)N(Cc4cccc(F)c4)C3)[nH]c2c1 (stereo not given)	i	i	i	i	i	nt	nt	nt	nt
COc1cccc(C(=O)/C=C/Nc2ccc(S(=O)(=O)Nc3cc(OC)nc(OC)n3)cc2)c1	i	20.5*	i	i	i	i	i	i	i
O=C(/C=C/c1ccc(Br)cc1)c1ccco1	i	i	i	i	i	nt	nt	nt	nt
Cc1nc2cc3c(cc2c(C)c1C(=O)OC(C)C)OCO3	i	7.06*	i	i	i	i	i	i	i
CCN(CC(=O)Nc1ccc(NC(C)=O)cc1)C(=O)c1ccccc1CCc1ccccc1	i	i	i	i	i	nt	nt	nt	nt
CSC1=NSC2=NC(=O)/C(=C\c3cccs3)C(=N)N12	i	26.7*	i	i	i	14.8%*	i	i	i
O=C(Nc1ccc(Cl)cc1)c1ccc(Br)cc1F	i	i	i	i	i	nt	nt	nt	nt
Cc1ccccc1Nc1nc(N)nc(CN2CCN(Cc3ccc4c(c3)OCO4)CC2)n1	i	8.04*	i	i	i	i	i	i	i
Cc1cccc(NNC(N)=S)c1C	i	i	i	i	i	nt	nt	nt	nt
COc1ccc(C)cc1S(=O)(=O)N1CCN(C(=O)c2ncoc2-c2ccccc2F)CC1	i	i	i	i	i	nt	nt	nt	nt
C=CCN1C(=O)c2ccc(C(=O)N(C)CC(=O)Nc3c(C)cccc3C)cc2C1=O	i	i	i	i	i	nt	nt	nt	nt
CC1Cc2ccccc2N1C(=S)NC(=O)c1cccc(Br)c1 (stereo not given)	i	10.2*	i	i	i	i	i	i	i
CCc1nc2ccccc2c(C(=O)NCc2ccccc2)c1C	i	6.98*	i	i	i	i	i	i	i
CC(=O)c1ccc(NC(=O)Nc2ccc3c(c2)nc(C)n3C)cc1	i	8.82*	i	i	i	i	i	i	i
SMILES	RGS4 pot	MrgX1 PAM	MrgX1 agonist	MrgX1 antagonist	RGS4 block	MrgX1 allo conf	HEK293 Ca flux	HEK293 Ca counter	HEK293 Ca cntr2
CN(C)c1ccc(/C=C2/NC(=O)NC2=O)cc1	i	i	i	i	i	nt	nt	nt	nt
CCCCCCn1c(C(C)NC(=O)c2ccco2)nc2ccccc21 (stereo not given)	i	17.8*	i	i	i	i	i	i	i
CCN(CC)c1ccc(-c2sc(Nc3ccccc3)n[n+]2-c2ccc(F)cc2)cc1	i	i	i	i	i	nt	nt	nt	nt
Cc1ccc(N2CCN(S(=O)(=O)c3ccc4oc(=O)ccc4c3)CC2)cc1Cl	i	i	i	i	i	nt	nt	nt	nt
Cn1c(=O)c2c(nc(CN3CCc4ccccc4C3)n2Cc2ccccc2F)n(C)c1=O	i	24.5*	i	i	i	38.0%*	i	i	i
CSc1cccc(NC(=O)C2CCN(S(=O)(=O)c3ccc(F)cc3)CC2)c1	i	i	i	i	i	nt	nt	nt	nt
CCOC(=O)C[C@H]1c2cc(F)ccc2S(=O)(=O)N1c1cccc(OC)c1	i	i	i	i	i	nt	nt	nt	nt
COc1ccc(CNc2ccccc2)cc1Br	i	9.41*	i	i	i	i	i	i	i
CCOC(=O)Nc1csnn1	i	nt	nt	nt	i	nt	nt	nt	nt
COc1nc(NC(=O)c2ccc(F)cc2)nc(OC)c1-c1ccccc1	i	8.15*	i	i	i	i	i	i	i
Cc1ccc(Nc2cc(C)nc3c(C)cccc23)cc1	i	7.29*	i	i	i	i	i	i	i
COc1ccc(C(O)c2nccc3cc(OC)c(OC)cc23)cc1OC (stereo not given)	i	9.46*	i	i	i	i	i	i	i
Cc1nc(Nc2ccccc2F)c2oc3ccccc3c2n1	i	6.96*	i	i	i	i	i	i	i
Cc1cccn2c(=O)nc(SCC(=O)NCc3ccc4c(c3)OCO4)nc12	i	i	i	i	i	nt	nt	nt	nt
Nc1ncnc2nc(N3CCN(C(=O)c4ccccc4)CC3)[nH]c12	i	16.9*	i	i	i	i	i	i	i
COC(c1ccccc1)c1nnc(CCC(=O)N(C)Cc2cccc(-n3cccn3)c2)o1 (stereo not given)	i	i	i	i	i	nt	nt	nt	nt
CCCSc1nnc(N2C(=O)CC(c3ccsc3)C3=C2CCCC3=O)s1 (stereo not given)	i	8.77*	i	i	i	i	i	i	i

Bioassay records: PubChem BioAssay, Johns Hopkins Ion Channel Center
